Read-outs that look alike come from different tables or passages of the source.
Key:
[1] = tested on: cGMP in mouse ovarian follicles; experiment: cGMP ELISA assay in isolated ovarian follicles; type: cell-based
Summary of the method: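 Cultured mouse antral follicles (24–32 h, FSH, 3 mg/ml BSA), treated 1 h with LH (350 nM) or epiregulin (100 nM), or 1 h 500 nM test compound then 1 h test compound + LH. 12–20 unfrozen follicles washed in Ca/Mg-free PBS, sonicated in 0.1 M HCl (±1% Triton X-100), heated 95°C 2 min, stored −80°C, assayed by cGMP ELISA. Concentration approximated from 20 nl estimated cellular volume; mean ± s.e.m.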

[2] = tested on: follicle-enclosed oocytes; settings: U0126; ref Su et al., 2003; Norris et al. 2008; cited from earlier work
[3] = tested on: gap junctions in mouse ovarian follicles; settings: 10 μM U0126; ref Norris et al. 2008; cited from earlier work
MAP kinase = settings: 10 μM U0126; ref Norris et al. 2008; cited from earlier work
[4] = tested on: follicle-enclosed oocytes; experiment: Nuclear envelope breakdown; type: cell-based, mouse
Summary of the method: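 Meiotic resumption scored by viewing the oocyte nucleus through the follicle wall from above (20X/0.4 NA long working distance objective). Follicles from 23–24-day B6SJLF1 mice were cultured 24–32 h in FSH-containing, serum-free medium (3 mg/ml BSA), 37°C, 5% CO2, checked at 24 h, and only healthy prophase-arrested ones used. LH at 350 nM. Experiments discarded when <70% of LH controls reached NEBD by 5 h.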

[5] = tested on: gap junctions in mouse ovarian follicles; experiment: Gap junction permeability by Alexa Fluor 350 tracer injection; type: cell-based; settings: for MG/IC fluorescence ratio as percent of the basal level: one hour treatment, LH 350 nM, epiregulin 100 nM
Summary of the method: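 Antral follicles (~320–400 μm) from 23–24-day B6SJLF1 mice, cultured 24–32 h at 37°C, 5% CO2, in phenol-red-free MEMα with FSH and 3 mg/ml BSA; 1 h LH (350 nM) or epiregulin. Follicle-enclosed oocyte microinjected with 2.5 mM Alexa Fluor 350 (326 Da); two-photon imaging 20 min later; mural granulosa/inner cumulus fluorescence ratio; mean ± s.e.m., n = follicles.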

EGFR [6] = biological target: T1, EGFR (Mus musculus, UniProt Q01279); experiment: Immunoblot of EGFR phosphorylation on tyrosine 1068 in follicles; type: cell-based; settings: 500 nM AG1478, follicles stimulated with LH
T1 sequence (Q01279 25-1210): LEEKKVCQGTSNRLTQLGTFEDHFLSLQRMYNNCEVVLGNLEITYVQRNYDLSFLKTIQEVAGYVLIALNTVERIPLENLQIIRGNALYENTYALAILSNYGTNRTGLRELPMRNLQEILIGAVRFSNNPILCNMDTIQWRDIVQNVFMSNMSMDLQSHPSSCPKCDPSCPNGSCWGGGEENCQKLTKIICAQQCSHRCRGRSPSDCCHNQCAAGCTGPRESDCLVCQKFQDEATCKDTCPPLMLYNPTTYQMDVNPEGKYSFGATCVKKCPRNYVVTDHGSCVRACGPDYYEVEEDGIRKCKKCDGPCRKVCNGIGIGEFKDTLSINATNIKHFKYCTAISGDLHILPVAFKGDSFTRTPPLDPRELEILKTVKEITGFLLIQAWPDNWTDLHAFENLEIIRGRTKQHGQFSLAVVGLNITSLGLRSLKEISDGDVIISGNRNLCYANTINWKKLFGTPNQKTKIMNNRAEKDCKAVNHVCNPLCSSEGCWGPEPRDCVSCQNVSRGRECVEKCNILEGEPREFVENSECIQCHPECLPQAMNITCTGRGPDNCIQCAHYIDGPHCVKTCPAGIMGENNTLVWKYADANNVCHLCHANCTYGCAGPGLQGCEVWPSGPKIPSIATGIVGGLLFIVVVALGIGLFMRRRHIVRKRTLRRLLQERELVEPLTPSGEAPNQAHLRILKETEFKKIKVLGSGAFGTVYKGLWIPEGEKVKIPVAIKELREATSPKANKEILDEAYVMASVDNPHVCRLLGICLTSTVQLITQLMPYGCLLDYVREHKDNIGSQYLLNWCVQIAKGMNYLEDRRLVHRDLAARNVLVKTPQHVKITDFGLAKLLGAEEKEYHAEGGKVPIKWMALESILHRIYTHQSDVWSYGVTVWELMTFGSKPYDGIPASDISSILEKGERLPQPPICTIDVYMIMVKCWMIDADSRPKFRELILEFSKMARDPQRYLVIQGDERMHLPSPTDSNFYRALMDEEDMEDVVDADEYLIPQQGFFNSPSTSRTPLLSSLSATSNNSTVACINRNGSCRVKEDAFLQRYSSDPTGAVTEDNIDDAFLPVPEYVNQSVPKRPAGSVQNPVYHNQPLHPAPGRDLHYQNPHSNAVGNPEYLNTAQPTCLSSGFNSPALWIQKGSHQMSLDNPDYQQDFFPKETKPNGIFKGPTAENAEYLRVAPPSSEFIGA

110 kinases = experiment: In vitro kinase profiling panel; type: biochemical; settings: for percent of activity remaining: 1 μM AG1478
ERK1 = ERK1 (Homo sapiens, UniProt P27361); experiment: In vitro kinase profiling, ERK1; type: biochemical; settings: 1 μM AG1478
Sequence of ERK1 (P27361 whole entry, species assumed): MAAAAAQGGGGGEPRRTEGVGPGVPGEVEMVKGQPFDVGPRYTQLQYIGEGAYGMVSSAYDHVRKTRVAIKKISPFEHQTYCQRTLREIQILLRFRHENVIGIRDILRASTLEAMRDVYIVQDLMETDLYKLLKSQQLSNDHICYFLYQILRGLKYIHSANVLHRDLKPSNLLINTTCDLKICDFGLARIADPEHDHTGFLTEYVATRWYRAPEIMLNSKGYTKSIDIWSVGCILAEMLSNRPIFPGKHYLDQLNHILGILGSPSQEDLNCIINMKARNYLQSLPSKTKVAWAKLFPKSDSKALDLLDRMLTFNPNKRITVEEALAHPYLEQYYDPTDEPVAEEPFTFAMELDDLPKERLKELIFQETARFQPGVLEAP

ERK2 = ERK2 (Homo sapiens, UniProt P28482); experiment: In vitro kinase profiling, ERK2; type: biochemical; settings: 1 μM AG1478
Sequence of ERK2 (P28482 whole entry, species assumed): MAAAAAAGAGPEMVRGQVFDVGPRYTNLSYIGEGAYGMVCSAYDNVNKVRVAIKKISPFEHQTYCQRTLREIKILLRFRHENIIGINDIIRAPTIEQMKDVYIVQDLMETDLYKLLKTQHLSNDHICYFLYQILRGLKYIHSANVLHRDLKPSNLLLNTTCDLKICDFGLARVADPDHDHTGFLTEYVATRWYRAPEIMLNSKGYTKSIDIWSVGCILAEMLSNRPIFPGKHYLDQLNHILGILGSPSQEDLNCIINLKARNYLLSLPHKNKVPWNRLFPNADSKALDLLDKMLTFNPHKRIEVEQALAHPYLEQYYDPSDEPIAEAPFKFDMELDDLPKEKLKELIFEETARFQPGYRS

[7] = tested on: cGMP in mouse ovarian follicles; settings: ref Vaccari et al. 2009, cited from earlier work
EGFR [8] = biological target: T1, EGFR; settings: 500 nM AG1478, follicles stimulated with LH; ref Panigone et al. 2008; cited from earlier work
EGFR kinase = settings: read-out: IC50, EGFR kinase activity; in vitro; ref Levitzki & Gazit 1995; cited from earlier work

In the case of N#CC(=C(/N)Sc1ccccc1N)/C(C#N)=C(/N)Sc1ccccc1N [U0126], the “effect on the cGMP decrease in response to LH” value ([1]; 10 μM U0126, 1 hour pretreatment then 1 hour U0126 + LH) is given as “did not have any inhibitory effect”, the “meiotic resumption in response to LH in the presence of inhibitor” value [2] is given as “causes meiotic resumption” and the “effect on gap junction closure in response to LH” value [3] is given as “completely inhibits”. The “effect on MAP kinase activation in response to LH” value (MAP kinase) was “fully inhibit”.

For epiregulin, the “part of the LH-induced follicle cGMP decrease caused by epiregulin” value ([1]; 100 nM epiregulin, 1 hour, relative to LH) was ~ 80%, the “follicle cGMP concentration” value ([1]; 1 hour treatment with 100 nM epiregulin) was ~ 600 nM and the “oocytes that underwent nuclear envelope breakdown” value ([4]; 100 nM epiregulin, by 4 hours) was “Approximately 90%”. For the same compound, the “MG/IC fluorescence ratio as percent of the basal level” value [5] was 32%.

With COc1cc2ncnc(Nc3cccc(Cl)c3)c2cc1OC [AG1478] the “cGMP as percent of the basal level” value ([1]; 1 hour after LH in the presence of 500 nM AG1478) was ~ 15%, the “follicle cGMP concentration” value ([1]; 1 hour after LH in the presence of 500 nM AG1478 (1 hour pretreatment)) was […] and the “oocytes that had resumed meiosis” value ([4]; 500 nM AG1478 + LH, observed at 20 hours) was ~ 30%. The “effect on nuclear envelope breakdown in response to LH” value ([4]; 500 nM AG1478, observed at 6 hours) was “completely inhibited”, the “gap junction permeability after LH application” value ([5]; in the presence of 500 nM AG1478) was “indistinguishable from that in an untreated follicle” and the “LH-stimulated phosphorylation of the EGFR on tyrosine 1068” value (EGFR [6]) was “indistinguishable from the basal level without LH”. The “percent of activity remaining” value (110 kinases; seven of the 110 kinases tested) was 30-50%, the “percent of activity remaining” value (110 kinases; the other 101 kinases) was over 50% and the “percent of activity remaining” value (110 kinases; two of the 110 kinases tested) was 10-20%. The IC50 (110 kinases; 101 out of the 110 kinases tested) was over 1000 nM, the “inhibition of ERK1” value (ERK1) was “not inhibited” and the “inhibition of ERK2” value (ERK2) was “not inhibited”. The “effect on the cGMP decrease in response to LH” value ([7]; 500 nM AG1478) was “completely inhibited”, the “effect on LH-induced EGFR phosphorylation on tyrosine 1068” value (EGFR [8]) was “completely inhibits” and the IC50 (EGFR kinase) was […].

For luteinizing hormone [LH], the “cGMP as percent of the basal level” value ([1]; 1 hour after LH application) was ~ 4%, the “follicle cGMP concentration” value ([1]; 1 hour after LH application (350 nM), approximate) was ~ 100 nM and the “follicle cGMP concentration” value ([1]; 5 hours after LH application (350 nM), approximate) was ~ 30 nM. The “MG/IC fluorescence ratio as percent of the basal level” value [5] was 9% and the “cGMP as percent of the basal level” value ([7]; 1 hour after LH application) was 39%.

From article PMC3119707 (Reproduction (Cambridge, England), 2010)
